The values below come from the EternaBench riboswitch data.

The data set concerns MS2 coat protein. Description: apparent Kd, MS2 coat protein; higher = weaker binding; RNA-MaP array; FMN 200 µM where present. Put shortly: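 The apparent Kd is the median of filtered binding-curve fits, one per cluster, to green signal normalised to red-channel RNA signal and control-cluster median Fmax. The clusters were on Illumina sequencing chips, and stalled E. coli RNA polymerase had transcribed the designs on them. Titration used SNAP-549-labelled MS2 coat protein from 0.7 or 1.5 nM, doubling to 3 µM, without and then with constant ligand, in 100 mM Tris-HCl pH 7.5, 80 mM KCl, 4 mM MgCl2, BSA, DTT, yeast tRNA and Tween-20.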

[1] abbreviates: designed as: OFF switch for flavin mononucleotide, no ligand.
The mark [2] stands for this setting: ligand present: flavin mononucleotide, designed as: OFF switch for flavin mononucleotide.
The mark [3] stands for this setting: designed as: ON switch for flavin mononucleotide, no ligand.
[4] abbreviates: ligand present: flavin mononucleotide, designed as: ON switch for flavin mononucleotide.

A word on the apparent Kd: it is the concentration giving half-maximal binding under the conditions of the assay. Regarding “GAAAACUGAGGAUAUACAUGAGGAUCACCCAUGUAGGUACGGCUUCUACAUUCGUCAUGUAGAAGGCAGUAUAA”, the “apparent Kd” value is, setting by setting: under setting [1], 18.1 nM; under setting [2], 15.7 nM.
Take “AGCGUCGGCACAGGAUAUGAGAUGCCGGCAGACAUGAGGAUCACCCAUGUAAGCGAACCAGGCAGUCAGAAGGGUGAUCGACAA”: the “apparent Kd” value by setting is: under setting [3], 56.3 nM; under setting [4], 21.7 nM.
“ACAGUUCUGCAAGGAUAUCGUCCUAGUUUGUUUCGAGAAGGUGCUUUAGUUUAUUCCUUUUGUUUACAUGAGGAUCACCCAUGU”: the “apparent Kd” value under setting [1] came out at 23.6 nM and the “apparent Kd” value under setting [2] is 16.9 nM.
In the same order, the values of “CAGAAGUCAGGAUAUCCUGCUCGUCACUUGCGUGAUGAGUAGGAGAAGGGACAUGAGGAUCACCCAUGUAAAGC” are 53.8 nM and 65.2 nM.
On the same counts, the results for “GUUUUGGGAGGAUAUAUGUGGAUUAUUUUUGUAUGUUGUUUACAUGAGGAUCACCCAUGUAGAAGGUCUAGAGC” are 102 nM and 211 nM.
In the same order, the values of “GCAUGUAAGUAGAAGGGCAGAUAUUUUGAUACUGCAGGAUAUGCAGAAUCAUAUCCACAUGAUAACAUGAGGAUCACCCAUGUA” are 32.7 nM and 25.6 nM.
Take “UUUUUGUGAGGAUAUUAGUAGUAAAUAAAUAAAAUUAUUACUGAGAAGGCACAUGAGGAUCACCCAUGUUCCUU”: the “apparent Kd” value under setting [1] turned out to be 14.8 nM and the “apparent Kd” value under setting [2] is 68.1 nM.
On the same counts, the results for “ACGGUCUUGUCAGGAUAUACAUGAGGAUCACCCAUGUAAUGCGGGUAGGAUAACAAGUCACUUAGGUAGAAGGGACAAGGGACU” are 22.1 nM and 54.6 nM.
As to “UAAUUUUUAGUAAGGAUAUCGGUCCCAAGGGACAACGAGAAGGUACAUGAGGAUCACCCAUGUGAUUAAAGAAU”, the “apparent Kd” value is, setting by setting: under setting [1], 28.2 nM; under setting [2], 221 nM.
Turning to “AUAUGAUAGAUAGGAUAUACAUUGGAUUUAUAAGUAGAAGGAUCAAGUGGGAAUUAUACAUGAGGAUCACCCAUGUUUUUGGAU”, the “apparent Kd” value under setting [3] came to 63.9 nM and the “apparent Kd” value under setting [4] was determined as 43.9 nM.
In the case of “AAGUCUGUACGAGGAUAUCAGUUGUAUCUAGAUUCAACAUGAGGAUCACCCAUGUUGCAAUAGGGUGAGAAGGCGUGUGGGCAA”, the “apparent Kd” value under setting [3] was 101 nM and the “apparent Kd” value under setting [4] came out at 25.3 nM.
Turning to “ACAUGAGAUCGAGGAUAUUUUGUACCUACAUGUGACAUGAGGAUCACCCAUGUGGUAAGUAUGAGAAAGAAGGCGAAGAUAUGU”, the “apparent Kd” value is 41.4 nM under setting [3] and 22.1 nM under setting [4].
With “UGUUGUAUUACAGGAUAUCUAGUAGUUUUAUUUAGAGAAGGGUAUUCACAUGAGGAUCACCCAUGUAUAUACGAGGAAGUUGUG”, the “apparent Kd” value was 38.9 nM under setting [3] and 40 nM under setting [4].
For the sequence “UAUAUACAUGAGGAUCACCCAUGUAAGGAUAUGCUUUAUUAUUAUUAUUAUUAUUAUUGCAGAAGGUACAAUAU”, the “apparent Kd” value under setting [1] was 32 nM and the “apparent Kd” value under setting [2] stood at 29.8 nM.
In the same order, the values of “AGUCAUACAGGAUAUACAUGAGGAUCACCCAUGUUUAUCCUAAAAAAGUGAUCCUCAUGUAGAAGGGUAUGACA” are 15.2 nM and 18.9 nM.
On the same counts, the results for “CCAUCGAGUGUGAGGAUAUGCUGGUCCUUGGAUCAGCAGAAGGCACAUGAGGAUCACCCAUGUGAAUACGGUGG” are 29.9 nM and 199 nM.
Consider “CGCUUUAUAUAUUUGGCAAGAAUCAGAAGGCGUUACAUGAGGAUCACCCAUGUUUUGUAUAGUAACGAGGAUAUGAUAUGAGCG”, for which the “apparent Kd” value runs as follows: under setting [1], 14.6 nM; under setting [2], 14.8 nM.
In the same order, the values of “GUCUCGUGAGGAUAUGACGCUACUUUUUUGUUUUAGUAGAGUCAGAAGGCACAUGAGGAUCACCCAUGUGAUUC” are 78.6 nM and 48.7 nM.
On the same counts, the results for “GGGAAGUGAGGAUAUGCUGCUCGUCACUUGCGUGAUGAGUAGCAGAAGGUACAUGAGGAUCACCCAUGUAAAAA” are 29.6 nM and 19 nM.
On the same counts, the results for “AUAAGUGAAAGCUAAAGAUUAGCCGAGGAUAUACAUGAGGAUCACCCAUGUAAGGGUCGCCUUCUGUAGAAGGCGGCGGUCUAG” are 40.5 nM and 76.5 nM.
As for “UCCACUGCUGAGAAGGGAUACGUGUGGUUCGCAUCAGGAUAUCGAUACAGUGCAGCAUGAGGACAUGAGGAUCACCCAUGUAUC”, the “apparent Kd” value under setting [3] amounted to 43 nM and the “apparent Kd” value under setting [4] was found to be 16.5 nM.
As for “AGAUUUGUACAUGAGGAUCACCCAUGUUAAUAGGUGGUAGUCAGAAGGCAUUGAUAGAGUUUUAAUGAGGAUAUGAAUAUACAG”, the “apparent Kd” value is 267 nM under setting [3] and 126 nM under setting [4].
Regarding “CGUACUGAAGUGAGGAUAUUGUCUCGGAUACGAAACAAGAAGGCACAUGAGGAUCACCCAUGUUGACAGUACGA”, the “apparent Kd” value runs as follows: under setting [1], 15.8 nM; under setting [2], 13.1 nM.
In the same order, the values of “UAAAUUAACAAGAAGGCUAACAUGAGGAUCACCCAUGUUGUACAUGGAUAUAGAGGAUAUUGCUAAUAUUUAUUUAUCAUAAUU” are 21.8 nM and 17.3 nM.
Consider “GGUACCUUCACAGGAUAUGCUAUCCUUUGGGUAGCAGAAGGGUGAUAACAUGAGGAUCACCCAUGUGGUACCGGGCGUGAGCCC”, for which the “apparent Kd” value is 1180 nM under setting [3] and 109 nM under setting [4].
In the same order, the values of “CGUAACUGCAUAGGAUAUUGAUACAUGAGGAUCACCCAUGUUUUUCGGAUUUGUAAUAUACUAAGCAAGAAGGAUGGAGUUACG” are 8.04 nM and 5.66 nM.
With “AAAAAGUGAGGAUAUGCACUGUCCUGUAGACACGAGCAGUUGUAGAAGGCACAUGAGGAUCACCCAUGUUUAAA”, the “apparent Kd” value by setting is: under setting [1], 29.2 nM; under setting [2], 25.9 nM.
Turning to “AUGAAAUACUAGCACGGCGCGGCACAGGAUAUGCCUCAACAUGAGGAUCACCCAUGUCACUGUAGGUAGAAGGGUGUUAGCGAA”, the “apparent Kd” value under setting [3] worked out at 18.4 nM and the “apparent Kd” value under setting [4] turned out to be 5.52 nM.
In the case of “GCCUUACCGGUCAGGAUAUACAUUUGUCACUCCUUGUAGAAGGGACAUGAGGAUCACCCAUGUACAUUACAUUC”, the “apparent Kd” value reads like this: under setting [1], 29 nM; under setting [2], 28.6 nM.
In the same order, the values of “CAUGCACAUGAGGAUCACCCAUGUCAGGAUAUCUAUCAUAGCAUCGAAAGAUGCGGGUAGAGAAGGGACAACCC” are 16.2 nM and 16.4 nM.
On the same counts, the results for “GUUAAACAUGAGGAUCACCCAUGUAAGGAUAUGCUGCGGUCGCGCUGACGUGACUGCAGCAGAAGGUACAAAUG” are 105 nM and 66.9 nM.
Consider “GCCAUCGUAUGAGGAUAUGGCACCGAAACGGUGCCAGAAGGCAUGUCGAUAGACAUGAGGAUCACCCAUGUAUUAACGAUGGCA”, for which the “apparent Kd” value was 1120 nM under setting [3] and 117 nM under setting [4].
For “ACGUGACGGUUCGCGAGUGGACGGAGAAGGCAGACAUGAGGAUCACCCAUGUGAGCCUGCUAUUCUGAGGAUAUCCGUUCGCAC”, the “apparent Kd” value under setting [1] is 25.7 nM and the “apparent Kd” value under setting [2] worked out at 130 nM.
For the sequence “GCCAUCGUAUGAGGAUAUGGCACCGAAACGGUGCCAGAAGGCAUGUCAAUCGACAUGAGGAUCACCCAUGUGUUAUCGAUGGCA”, the “apparent Kd” value came out at 305 nM under setting [3] and 25.1 nM under setting [4].
In the same order, the values of “UAACCGCAGCAGAAGGGACGUCGGGUGGACUAGUCAGGAUAUGCAUGCCGGCAUAGACAUGAGGAUCACCCAUGUACGAGUGGC” are 347 nM and 87.5 nM.
Take “ACAUGAGGAUCACCCAUGUGAGGAUCACCCAUGUUAUAUUUCAGAAGGCUCGUGUGUUUGAUGAGAGAGGAUAUGGAAUAUAGG”: the “apparent Kd” value came out at 101 nM under setting [1] and 71.1 nM under setting [2].
On to “GCAGCAAUCUUUAACAUGAGGAUCACCCAUGUCGAGAGAUAUGAGGAUAUGCAUCUGAAGAAGAUGCAGAAGGCAUUGUGCUGC”, for which the “apparent Kd” value runs as follows: under setting [3], 6.26 nM; under setting [4], 5 nM.
Consider “UAGAUGGGAGGAUAUACGUAGAUGCGGAUUCGUGUGGUGCUACAUGAGGAUCACCCAUGUAGAAGGCCCGUCUU”, for which the “apparent Kd” value by setting is: under setting [1], 17.1 nM; under setting [2], 72.2 nM.
On the same counts, the results for “UAGAAGUCAGGAUAUGCUGCUCGUCACUUGCGUGAUGAGUAGCAGAAGGGACAUGAGGAUCACCCAUGUAAAGG” are 208 nM and 424 nM.
In the same order, the values of “GCCUGCUGGCGAGGAUAUUCUGUGCGGUUCCGGCUCGUGUCUGUUACAUGAGGAUCACCCAUGUGGGAGAAGGUGUCUGCGGCC” are 7.66 nM and 8.34 nM.
In the same order, the values of “AUCAGCUCGUCAGGAUAUACGUCACUGCGUCAGCAGUGUGGGAAGAUCACAUGAGGAUCACCCAUGUAGAAGGGACGAGCUGAU” are 635 nM and 20.4 nM.
In the case of “CUAUUUAGUGCCUCAUGUACAUGAGGAUCACCCAUGUUAACUUAGGAUAUAUUUAUAUUGUUAGAGUAGAAGGAAGUACUAUUU”, the “apparent Kd” value by setting is: under setting [1], 26.3 nM; under setting [2], 21.5 nM.
On the same counts, the results for “UCACAGGGAGGAUAUACAUGAGGAUCACCCAUGUGAAUCUUCGACCUGCAGGUACUUUGUAGAAGGCCCAGUGG” are 107 nM and 123 nM.
In the same order, the values of “UAAUAAUAAUAAUAGCAGUUUACAUGAGGAUCACCCAUGUAUAAGGAUAUCGUCAGGAAUACUGACGAGAAGGUAUACAUCUGC” are 20.3 nM and 33.6 nM.
On the same counts, the results for “CGUACUGAAGUGAGGAUAUUGUCUCGGAUACGAAACAAGAAGGCACAUGAGGAUCACCCAUGUAAACAGUACGA” are 17.5 nM and 14.2 nM.
“GGUACUCAAAGAGUACCAAUACGAACAUGAGGAUCACCCAUGUAGGAUAUGCUACUCAAAGAGUAGCAGAAGGAUAUGUGCCUA”: the “apparent Kd” value under setting [1] came out at 14.7 nM and the “apparent Kd” value under setting [2] came to 15.3 nM.
In the same order, the values of “GAUUUGUGAGGAUAUACAUGAGGAUCACCCAUGUGUGUCCAUACGCGUGAGUCUUCGUGUAGAAGGCGCGGGUC” are 15.5 nM and 15.9 nM.
For the sequence “CUCACGUUAGUAGGAUAUCCGACAUGAGGAUCACCCAUGUCACUACGCCUCAAGGGAAGGCGUAAGGAGAAGGGCUGAUAAAUA”, the “apparent Kd” value reads like this: under setting [3], 254 nM; under setting [4], 156 nM.
